The source made the active and inactive calls. The rule behind the calls is not given here.
Assays:
T47D = assay: Induction of cell cycle arrest in human T47D cells assessed as accumulation in G2/M phase at 40 nM incubated for 36 hrs by propidium iodide staining based flow cytometry; assay type: functional
In short: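 Cells were treated with graded concentrations for 36 h, then fixed overnight in 70% ice-cold ethanol at 4°C and resuspended in PBS. Staining used 50 µg/ml PI plus 5 µg/ml RNase at 37°C for 30 min. DNA content was analysed by FACS to give G0/G1, S and G2/M fractions.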

[1] = Toxicity in NOD/SCID BALB/c mouse xenografted with human SiHa cells assessed as body weight at 40 mg/kg, po administered for 21 days; assay type: organism-based; settings: in vivo, 504 h
In short: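 Female NOD/SCID Balb/c mice, 6–8 weeks, implanted subcutaneously in right flank with 2×10^6 SiHa cells in 100 µL medium. At 100 mm³ tumors, randomized (5 mice/group) to daily oral gavage. Body weight monitored every 3 days; study ended day 21.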

MDA-MB-231 [2] = assay: Antiproliferative activity against human MDA-MB-231 cells at 20 to 40 nM assessed as reduction in cell viability incubated for 48 hrs by EdU staining based laser scanning confocal microscopy; assay type: functional
In short: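 Cells, 5×10^4, were seeded in 24-well plates and treated for 48 h. They were then labeled using an EdU Apollo 488 imaging kit with Hoechst 33342 nuclear stain and imaged by laser scanning confocal microscopy. Percent EdU-positive cells = EdU-positive/Hoechst-stained × 100%.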

[3] = target: MAP kinase-activated protein kinase 2 (Homo sapiens) (UniProt P49137); assay: Inhibition of recombinant human MAPKAPK2 (46 to end residues) at 1 uM using KKLNRTLSVA as substrate incubated for 40 mins in presence of [gamma-33P]-ATP by scintillation counting method relative to control
[4] = target: Serine/threonine-protein kinase Nek2 (Homo sapiens) (UniProt P51955); assay: Inhibition of recombinant human full length NEK2 at 1 uM using myelin basic protein as substrate incubated for 40 mins in presence of [gamma-33P]-ATP by scintillation counting method relative to control
[5] = target: Mitogen-activated protein kinase kinase kinase 10 (Homo sapiens) (UniProt Q02779); assay: Inhibition of recombinant human MLK2 (1 to 449 residues) at 1 uM using myelin basic protein as substrate incubated for 40 mins in presence of [gamma-33P]-ATP by scintillation counting method relative to control
MDA-MB-231 [6] = assay: Induction of apoptosis in human MDA-MB-231 cells assessed as decrease in Ki67 expression at 20 to 40 nM incubated for 48 hrs by Western blot analysis; assay type: functional, cell-based
In short: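 Cells were treated for 48 h, washed three times with PBS, and lysed in RIPA buffer. Immunoblots used anti-Rb, anti-phospho-Rb, anti-Ki67 and anti-Bcl-2 (each 1:1000), with β-actin as loading control.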

Mitogen-activated protein kinase kinase kinase 10 (Homo sapiens), sequence (Q02779 whole entry, looked up, the tested form may be a part): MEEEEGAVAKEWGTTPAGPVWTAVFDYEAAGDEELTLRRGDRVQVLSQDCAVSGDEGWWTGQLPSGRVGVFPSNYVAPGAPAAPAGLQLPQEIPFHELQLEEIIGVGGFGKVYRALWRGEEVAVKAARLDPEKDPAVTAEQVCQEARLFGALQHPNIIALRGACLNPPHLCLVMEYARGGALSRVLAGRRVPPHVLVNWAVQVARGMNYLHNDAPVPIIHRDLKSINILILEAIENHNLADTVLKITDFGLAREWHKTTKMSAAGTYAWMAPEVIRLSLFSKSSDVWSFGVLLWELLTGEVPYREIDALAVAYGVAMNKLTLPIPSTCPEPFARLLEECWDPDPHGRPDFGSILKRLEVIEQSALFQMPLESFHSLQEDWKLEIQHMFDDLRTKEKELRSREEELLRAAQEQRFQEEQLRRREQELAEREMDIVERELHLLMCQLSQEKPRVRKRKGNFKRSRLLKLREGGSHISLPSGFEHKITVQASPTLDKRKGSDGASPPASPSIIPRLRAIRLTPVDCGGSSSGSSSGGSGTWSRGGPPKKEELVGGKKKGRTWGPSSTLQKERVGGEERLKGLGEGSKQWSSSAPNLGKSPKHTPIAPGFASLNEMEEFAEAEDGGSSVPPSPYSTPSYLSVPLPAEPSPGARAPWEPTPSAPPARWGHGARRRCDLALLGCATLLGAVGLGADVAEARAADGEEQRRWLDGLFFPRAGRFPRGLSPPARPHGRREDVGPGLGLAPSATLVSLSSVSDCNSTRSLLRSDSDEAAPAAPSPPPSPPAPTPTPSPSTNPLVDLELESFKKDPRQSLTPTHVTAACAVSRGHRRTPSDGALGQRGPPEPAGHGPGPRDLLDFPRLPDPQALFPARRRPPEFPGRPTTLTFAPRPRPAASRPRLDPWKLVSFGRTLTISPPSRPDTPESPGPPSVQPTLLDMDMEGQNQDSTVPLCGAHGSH
Serine/threonine-protein kinase Nek2 (Homo sapiens), sequence (P51955 whole entry, the tested form may be a part): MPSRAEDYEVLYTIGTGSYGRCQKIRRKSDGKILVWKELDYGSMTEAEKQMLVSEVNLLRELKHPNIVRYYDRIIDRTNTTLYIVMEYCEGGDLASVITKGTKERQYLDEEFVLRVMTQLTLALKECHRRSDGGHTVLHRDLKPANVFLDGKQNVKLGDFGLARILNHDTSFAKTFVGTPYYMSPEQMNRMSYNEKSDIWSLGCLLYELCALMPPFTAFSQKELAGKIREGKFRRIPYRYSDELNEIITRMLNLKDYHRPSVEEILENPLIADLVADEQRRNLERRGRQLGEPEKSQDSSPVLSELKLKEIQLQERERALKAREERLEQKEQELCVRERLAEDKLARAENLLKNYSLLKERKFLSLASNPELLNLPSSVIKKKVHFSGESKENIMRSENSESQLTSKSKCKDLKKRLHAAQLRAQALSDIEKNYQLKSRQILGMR
MAP kinase-activated protein kinase 2 (Homo sapiens), sequence (P49137 whole entry, looked up): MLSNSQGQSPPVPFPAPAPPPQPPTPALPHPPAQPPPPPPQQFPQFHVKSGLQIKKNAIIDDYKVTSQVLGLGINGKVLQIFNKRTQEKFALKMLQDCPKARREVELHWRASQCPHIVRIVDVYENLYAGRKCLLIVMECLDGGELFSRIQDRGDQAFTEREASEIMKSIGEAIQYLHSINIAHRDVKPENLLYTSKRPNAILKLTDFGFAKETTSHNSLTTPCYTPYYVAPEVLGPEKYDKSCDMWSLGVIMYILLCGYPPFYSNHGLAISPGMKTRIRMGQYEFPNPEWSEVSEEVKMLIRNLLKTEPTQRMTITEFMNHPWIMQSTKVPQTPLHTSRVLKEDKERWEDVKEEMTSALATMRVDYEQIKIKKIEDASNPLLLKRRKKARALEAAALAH

| SMILES | Activity (T47D) | Activity [1] | inhibition (MDA-MB-231 [2]) | inhibition [3] | inhibition [4] | inhibition [5] | Activity (MDA-MB-231 [6]) |
| --- | --- | --- | --- | --- | --- | --- | --- |
| COc1cc2nccc(Oc3ccc(NC(=O)C4(C(=O)Nc5ccc(F)cc5)CC4)cc3)c2cc1OC [CABOZANTINIB] | Active | Non-Toxic | – | – | – | – | – |
| Cc1ccc(NC(=O)C2(C(=O)Nc3ccc(Nc4ncc(F)c(-c5cc(F)c6nc(C)n(C(C)C)c6c5)n4)cc3)CC2)cc1 | – | – | Active | 12% | 57% | 2% | Active |
